Data set [1] has as its system HUVEC. As to the kind of experiment: Inhibition of Akt/mTOR signalling in VEGF-induced HUVEC assessed as reduction in mTOR phosphorylation at Ser2448 residue at 1 to 20 uM pre-incubated for 1.5 hrs followed by VEGF stimulation and measured after 30 mins by Western blot analysis. Format: cell-based. As to conditions: Homo sapiens. In short, it runs like this:
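HUVECs were starved overnight, pretreated 1.5 h with 1, 5, 10 or 20 μM, then stimulated with VEGF (50 ng/mL) for 30 min. Lysates were equalized by Bradford assay, about 20 μg protein was resolved on gradient SDS-PAGE and immunoblotted with phospho-specific antibodies. Detection by HRP secondary antibodies and ECL.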

Data set [2] concerns HUVEC. In words: Induction of apoptosis in VEGF-stimulated HUVEC assessed as necrotic cells at 1 uM after 24 hrs by Annexin V-FITC/propidium iodide staining based flow cytometric analysis (reference value: 12.1%). Format: cell-based. Particulars: human. In short, it runs like this: (§1)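 HUVECs plated at 5×10^5 per well and treated 24 h with 1, 5, 10 or 20 μM. Detached and adherent cells were pooled, washed in ice-cold PBS and resuspended in fresh medium. 1×10^5 cells were stained with annexin-V-FITC in annexin-V buffer for 20 min in the dark, then PI (50 μg/mL) was added. Read-out by flow cytometry.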
For orientation: Flow cytometry measures light scatter and fluorescence of single cells or particles in a stream.

The target in data set [3] is Vascular endothelial growth factor receptor 2 (Homo sapiens) (UniProt P35968). In words: Inhibition of VEGFR2 in VEGF-stimulated HUVEC assessed as downregulation of AKT phosphorylation at Ser473 residue at 1 to 10 uM pre-incubated for 2 hrs followed by VEGF stimulation and measured after 15 mins by Western blot analysis. Format: cell-based. The gist of the method: (§2)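 HUVECs serum-starved overnight, pretreated 2 h with 1, 2.5, 5 or 10 μM compound, then stimulated 15 min with 50 ng/mL VEGF165. Lysed in Tris/EDTA/Triton/deoxycholate/SDS buffer with phosphatase and protease inhibitors. Protein equalized by Bradford, about 20 μg resolved on gradient SDS-PAGE. Blots probed for phospho and total VEGFR2 (Tyr1175), ERK1/2 (Thr202/Tyr204) and AKT (Ser473) against actin, with HRP/ECL detection.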
Sequence of Vascular endothelial growth factor receptor 2 (Homo sapiens) (P35968 whole entry): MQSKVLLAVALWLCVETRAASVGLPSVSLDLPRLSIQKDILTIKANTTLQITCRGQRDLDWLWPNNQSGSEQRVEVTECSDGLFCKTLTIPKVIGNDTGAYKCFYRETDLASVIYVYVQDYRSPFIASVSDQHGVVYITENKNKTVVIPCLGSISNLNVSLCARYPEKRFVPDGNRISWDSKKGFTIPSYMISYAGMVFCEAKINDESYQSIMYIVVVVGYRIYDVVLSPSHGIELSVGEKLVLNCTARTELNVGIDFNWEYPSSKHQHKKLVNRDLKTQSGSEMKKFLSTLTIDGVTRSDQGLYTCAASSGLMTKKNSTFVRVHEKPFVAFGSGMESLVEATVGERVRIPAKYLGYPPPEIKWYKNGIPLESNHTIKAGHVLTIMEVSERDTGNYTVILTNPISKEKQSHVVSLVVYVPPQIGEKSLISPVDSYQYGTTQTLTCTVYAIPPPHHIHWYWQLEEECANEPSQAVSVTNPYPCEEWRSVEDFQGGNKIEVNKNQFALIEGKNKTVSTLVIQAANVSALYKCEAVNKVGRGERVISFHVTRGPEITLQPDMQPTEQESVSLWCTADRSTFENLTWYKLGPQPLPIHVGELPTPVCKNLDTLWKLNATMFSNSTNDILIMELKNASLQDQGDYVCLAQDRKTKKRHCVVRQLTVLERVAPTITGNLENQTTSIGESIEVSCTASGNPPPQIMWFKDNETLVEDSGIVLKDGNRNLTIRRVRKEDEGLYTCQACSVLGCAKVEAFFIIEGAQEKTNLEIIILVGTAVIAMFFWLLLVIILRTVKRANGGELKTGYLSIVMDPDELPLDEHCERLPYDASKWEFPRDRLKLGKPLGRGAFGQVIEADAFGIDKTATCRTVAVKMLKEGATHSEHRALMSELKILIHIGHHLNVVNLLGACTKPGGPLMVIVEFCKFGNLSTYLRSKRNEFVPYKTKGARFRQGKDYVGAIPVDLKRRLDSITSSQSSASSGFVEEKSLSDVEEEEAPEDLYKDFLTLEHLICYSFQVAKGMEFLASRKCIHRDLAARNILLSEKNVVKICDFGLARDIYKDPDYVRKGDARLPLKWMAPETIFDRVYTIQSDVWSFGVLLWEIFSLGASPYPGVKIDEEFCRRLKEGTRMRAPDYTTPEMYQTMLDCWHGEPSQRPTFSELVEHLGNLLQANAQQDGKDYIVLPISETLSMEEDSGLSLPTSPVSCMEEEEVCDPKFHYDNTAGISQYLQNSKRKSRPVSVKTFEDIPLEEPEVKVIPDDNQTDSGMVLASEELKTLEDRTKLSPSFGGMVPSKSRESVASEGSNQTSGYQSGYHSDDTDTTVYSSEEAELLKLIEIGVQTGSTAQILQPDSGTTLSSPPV

In data set [4] the test system is HT-29. As to the kind of experiment: Downregulation of VEGF expression in human HT-29 cells after 24 hrs by immunoblot analysis. Format: functional, cell-based.
Data set [5] has as its target Serine/threonine-protein kinase mTOR (Homo sapiens) (UniProt P42345). In words: Inhibition of mTOR (unknown origin) at 10 uM using myelin basic protein as substrate in presence of [gamma-33P]-ATP by scintillation counting analysis relative to control. In short, it runs like this: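 Radiometric kinase panel run by a contract lab. Kinase (5–10 mU) in 25 mM Tris pH 7.5, 0.02 mM EGTA, 0.66 mg/mL myelin basic protein, magnesium acetate and [γ-33P]-ATP (about 500 cpm/pmol). Started with Mg-ATP mix, 40 min at room temperature, stopped with 3% phosphoric acid. Spotted on P30 filters, washed in 75 mM phosphoric acid and methanol, scintillation counted. Mean ± SD of three independent experiments.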

Data set [6] has as its target Vascular endothelial growth factor receptor 2 (Homo sapiens) (UniProt P35968). In words: Inhibition of VEGFR2 in VEGF-stimulated HUVEC assessed as downregulation of ERK1/2 phosphorylation at Thr202/Tyr204 residues at 1 to 10 uM pre-incubated for 2 hrs followed by VEGF stimulation and measured after 15 mins by Western blot analysis. Format: cell-based. In short, it runs like this:
as §2
(In general: A western blot detects proteins with antibodies after separation by electrophoresis.)

Another data set deals with HCT-116. As to the kind of experiment: Cytotoxicity against human HCT116 cells assessed as reduction in cell growth after 72 hrs by MTT assay. The data set is classed as cell-based. As to conditions: HCT-116, 72 h. Background: Tetrazolium dyes change colour on reduction, which living cells bring about.
In data set [7] the test system is HT-29. As to the kind of experiment: Induction of apoptosis in human HT-29 cells assessed as necrotic cells at 10 uM after 24 hrs by Annexin V-FITC/propidium iodide staining based flow cytometric analysis (reference value: 3.9%). The data set is classed as cell-based. Particulars: ht-29, 24 h.
The subject of data set [8] is HT-29. As to the kind of experiment: Downregulation of VEGF mRNA expression in human HT-29 cells after 24 hrs by RT-qPCR assay. Format: functional, cell-based. In short, it runs like this:
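HT29 cells treated with 1, 5, 10 or 20 μM for 24 h; total RNA extracted with TRIzol; SYBR Green qPCR, 40 cycles of 5 s at 95°C and 60 s at 60°C in 20-μL reactions.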

Data set [9] deals with HT-29. In words: Induction of apoptosis in human HT-29 cells assessed as late apoptotic cells at 5 uM after 24 hrs by Annexin V-FITC/propidium iodide staining based flow cytometric analysis (reference value: 12.3 to 13.4%). Format: cell-based. Particulars: ht-29, 24 h.
Data set [10] has as its system HT-29. In words: Downregulation of HIF1-alpha expression in human HT-29 cells after 24 hrs by immunoblot analysis. Format: functional, cell-based.
Data set [11] relates to HUVEC. As to the kind of experiment: Induction of apoptosis in VEGF-stimulated HUVEC assessed as early apoptotic cells at 20 uM after 24 hrs by Annexin V-FITC/propidium iodide staining based flow cytometric analysis (reference value: 7%). The data set is classed as cell-based. Particulars: human. The gist of the method: as §1
Data set [12] relates to HT-29. As to the kind of experiment: Antiangiogenic activity against human HT-29 cells xenografted in mouse assessed as reduction in mean vessel density in tumour at 40 mg/kg, po administered for 7 days measured at 20 days post-treatment. The data set is classed as functional, organism-based.
Data set [13] relates to HUVEC. In words: Induction of apoptosis in VEGF-stimulated HUVEC assessed as necrotic cells at 10 uM after 24 hrs by Annexin V-FITC/propidium iodide staining based flow cytometric analysis (reference value: 12.1%). Format: cell-based. As to conditions: human. In short, it runs like this:
as §1

Data set [14] has as its system HT-29. As to the kind of experiment: Cytotoxicity against human HT-29 cells assessed as reduction in cell growth after 72 hrs by MTT assay. Particulars: HT-29, 72 h. The data set is classed as cell-based.
In data set [15] the test system is HT-29. As to the kind of experiment: Induction of apoptosis in human HT-29 cells assessed as late apoptotic cells at 5 uM after 72 hrs by Annexin V-FITC/propidium iodide staining based flow cytometric analysis (reference value: 12.3%). As to conditions: ht-29, 72 h. Format: cell-based.
The next data set has as its system HepG2. In words: Cytotoxicity against human HepG2 cells assessed as reduction in cell growth after 72 hrs by MTT assay. The data set is classed as cell-based. Particulars: HepG2, 72 h.
Data set [16] concerns HUVEC. In words: Induction of apoptosis in VEGF-stimulated HUVEC assessed as early apoptotic cells at 1 uM after 24 hrs by Annexin V-FITC/propidium iodide staining based flow cytometric analysis (reference value: 7%). As to conditions: human. Format: cell-based. In short, it runs like this: as §1
The subject of data set [17] is HUVEC. In words: Induction of apoptosis in VEGF-stimulated HUVEC assessed as late apoptotic cells at 20 uM after 24 hrs by Annexin V-FITC/propidium iodide staining based flow cytometric analysis (reference value: 11.3%). Format: cell-based. Particulars: human. The gist of the method: as §1
For data set [18], the system named is HT-29. As to the kind of experiment: Induction of apoptosis in human HT-29 cells assessed as PARP cleavage up to 20 uM after 24 to 72 hrs by Western blot analysis. Format: cell-based.
The subject of data set [19] is HUVEC. As to the kind of experiment: Antiangiogenic activity in HUVEC assessed as inhibition of VEGF-induced capillary like tube formation at 5 uM preincubated with VEGF for 20 mins followed by compound addition measured after 6 hrs by matrigel based tube formation assay relative to control. As to conditions: Homo sapiens. The data set is classed as functional. The gist of the method:
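Matrigel (100 μL) set 1 h at 37°C; 2×10⁴ HUVECs in M200 with 10% FBS added per well plus 10 ng/mL VEGF; compound added after 20 min; incubated 6 h at 37°C, then capillary-like structures photographed.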

Active and inactive are the calls of the source. The calls are words filed in the database; no cut-off is given here.

Consider `COc1ccc(NC(=O)c2cccc(/C=C3\CC(=O)N(c4ccc(C)cc4)C3=O)c2)cc1`, for which the inhibition result (with HUVEC [1]; in data set [3]; in data set [6]; with HT-29 [12]) was “Active” throughout. Further, the Activity in the data set with HUVEC [2] is 6.2%; with HT-29 [7] it was 2.3%; with HT-29 [9] it was 15.9 to 18.4%; in the data set on HUVEC [11], 9.8%; in the data set with HUVEC [13], 5.4%; with HT-29 [15] it was 12.5%. Also, the Activity with HUVEC [16] was 10.7%; in the data set with HUVEC [17], 10.1%; in the data set on HT-29 [18] it was “Non-Toxic”. For the same molecule, the inhibition result in the data set on HT-29 [4] is “Dose-dependent effect”; in data set [5] it was 93.8%; with HT-29 [10] it was “Dose-dependent effect”. Further, the half-maximal inhibitory concentration (IC50) in the data set with HCT-116, with HT-29 [14] and in the data set on HepG2 was more than 100 µM each time. In addition, the inhibition result with HT-29 [8] is “inactive”. The inhibition at 5 µM in the data set on HUVEC [19] was 80%.

By inhibition is commonly meant the change of the read-out against control, counted positive when it falls. As a reminder, the IC50 is the midpoint of a concentration-inhibition curve.

Source of the values: ChEMBL document CHEMBL4396917, “Synthesis and biological evaluation of novel benzylidene-succinimide derivatives as noncytotoxic antiangiogenic inhibitors with anticolorectal cancer activity in vivo” (Eur J Med Chem, 2019).
